Test results published in ChEMBL document CHEMBL4354825, “Design and Synthesis of Basic Selective Estrogen Receptor Degraders for Endocrine Therapy Resistant Breast Cancer” (J Med Chem, 2019).

What was measured:
[1] = Drug concentration in C57BL/6 mouse brain at 100 mg/kg, po measured after 0.5 hrs by LC/MS-MS analysis; format: ADME, organism-based; conditions: read-out: Drug uptake
Outline: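 PK screen in female C57BL/6 mice (N = 3 per time point). Dosed by gavage at 100 mg/kg in HPβD/PEG-400. Plasma and brain were taken from perfused mice at 30 and 120 min. Quantified by LC-MS/MS in MRM mode, with standard curves in each matrix and a common internal standard. Values are mean and s.d.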

cells = conditions: Homo sapiens, MCF7:5C, 168 h, read-out: pIC50 (converted)
[2] = Antiproliferative activity against human MCF7:5C cells assessed as reduction in cell viability incubated for 7 days by Hoechst 33258 dye based assay relative to control; format: functional; conditions: 168 h
Outline: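 Cells were seeded at 5000 per well; MCF7:WS8 had been estrogen-stripped for 2 days first. Compounds were serially diluted in DMSO, with 0.01% DMSO as vehicle. The medium was removed on day 5 (MCF7:WS8) or day 7 (MCF7:5C), and cells were lysed by freezing at −80 °C overnight. DNA was measured by Hoechst 33258 fluorescence. Maximum efficacy was normalized to vehicle (0%) and no cells (100%); at least three biological replicates.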

[3] = AUC extrapolated from the last time point to infinity in CD-1 mouse at 5 mg/kg, iv measured upto 24 hrs by LC-MS/MS analysis; conditions: in vivo

concentration at 0.5 h [1]: 1630 nM | IC50 (cells): 0.347 nM | %AUCextra [3]: 1.52%
Structure (SMILES): Cc1cc(F)cc(C)c1C(=O)c1sc2cc(O)ccc2c1Oc1ccc(OC2CN(CCCF)C2)cc1
Emax [2]: 54%
